The source made the active and inactive calls.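 Rule for the calls, unless noted: active = inhibition of the reporter signal at or above 50%; inactive = inhibition below 50%.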
Key:
[1] = inhibitors of TNFa-induced NFkB p65 translocation, primary screen, imaging, HUVEC, MLSMR starter and 10KST1 sets (AID 438;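 active = inhibition above 20% together with a positive visual image hit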;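 note: compound added about 3h40 before a 20 min TNFalpha stimulation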;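 for inhibition: signal is the nuclear over cytoplasmic p65 intensity ratio per well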); conditions: HUVEC TNFa-induced p65 nuclear translocation; cell count: measured here: nuclei count (cytotoxicity indicator), at 2.08 µM; inhibition: at 2 µM, stronger effect = higher value, 0% TNFa-plus-vehicle, 100% no-TNFa wells
[2] = reduction of polyQ htt aggregates in cells – imaging, exon1htt(103Q)mCFP cells, high-content imaging, primary screen (AID 483;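 active = visual image review flags a hit and inhibition of aggregation exceeds 20%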;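 note: compound exposure lasted 3 days before fixation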;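 for nuclei count: percent of the per-plate median nuclei count of sample wells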); conditions: exon1htt(103Q)mCFP cell line, aggregate imaging, at 2 µM; inhibition of aggregation: stronger effect = higher value; nuclei count: measured here: cell count, toxicity
[3] = endothelial E-selectin expression blockers – imaging, HUVEC, immunofluorescence, MLSMR starter and 10KST1 sets, primary screen (AID 487;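 active = visually confirmed hit in the image check and inhibition above 20%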;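 for inhibition: signal is fraction of cell area covered by stained E-selectin grains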;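 for nuclei count: 100% = median nuclei count of all wells on the same plate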); conditions: HUVEC TNFalpha-induced E-selectin immunofluorescence imaging, at 2 µM; inhibition: stronger effect = higher value; nuclei count: measured here: cell number, toxicity
[4] = target: Voltage-gated potassium channel subunit beta-2 (Rattus norvegicus) (UniProt P62483); assay: inhibitors of rat Kvbeta2 reductase activity – biochemical, NADPH fluorescence, primary screen (AID 622;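 active = fluorescence slope higher than the sample average by over 3 SD, cut at about -0.22 in these data, passing the limit was not always enough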;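 note: slope of raw intensity against log time taken from 70 to 1610 s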); conditions: recombinant KvBeta, 4-cyanobenzaldehyde reduction, at 10 µM, stronger effect = higher value
Chain of Voltage-gated potassium channel subunit beta-2 (Rattus norvegicus) (P62483 whole entry, looked up): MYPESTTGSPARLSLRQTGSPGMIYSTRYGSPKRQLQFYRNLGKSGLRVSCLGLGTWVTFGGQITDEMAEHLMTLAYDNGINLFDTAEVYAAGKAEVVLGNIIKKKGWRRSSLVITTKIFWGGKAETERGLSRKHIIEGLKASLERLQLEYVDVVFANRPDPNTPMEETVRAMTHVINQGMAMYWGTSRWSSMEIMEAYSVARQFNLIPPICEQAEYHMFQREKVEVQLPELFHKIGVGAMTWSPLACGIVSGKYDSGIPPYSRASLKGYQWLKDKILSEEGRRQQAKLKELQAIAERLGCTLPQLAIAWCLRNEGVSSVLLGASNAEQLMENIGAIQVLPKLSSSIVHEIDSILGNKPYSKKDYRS

[5] = target: Voltage-gated potassium channel subunit beta-2 (Rattus norvegicus) (UniProt P62483); assay: enhancers of rat Kvbeta2 NADPH turnover – biochemical, NADPH fluorescence, primary screen (AID 623;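 active = NADPH fluorescence slope more negative than the mean of all samples by about 3 SD, 99.7% confidence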;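 note: fluorescence intensity change per second fitted from 20 to 320 s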); conditions: Recombinant KvBeta, NADPH fluorescence decrease slope, 10 min; at 10 µM; stronger effect = lower value
[6] = target: Muscarinic acetylcholine receptor M4 (Homo sapiens) (UniProt P08173); assay: M4-linked GIRK flux change, two-sided – cell-based, HEK293 M4/GIRK, thallium flux, BTC-AM, M4 allosteric agonist project, primary screen (AID 625;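 active = fluorescence slope after compound addition differing from the mean of all tested samples at 99.7% confidence, mostly higher but some lower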;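 note: thallium influx through GIRK channels coupled to M4 in HEK293 cells with BTC-AM dye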); conditions: at 10 µM, actives lie on both sides
Chain of Muscarinic acetylcholine receptor M4 (Homo sapiens) (P08173 whole entry, looked up): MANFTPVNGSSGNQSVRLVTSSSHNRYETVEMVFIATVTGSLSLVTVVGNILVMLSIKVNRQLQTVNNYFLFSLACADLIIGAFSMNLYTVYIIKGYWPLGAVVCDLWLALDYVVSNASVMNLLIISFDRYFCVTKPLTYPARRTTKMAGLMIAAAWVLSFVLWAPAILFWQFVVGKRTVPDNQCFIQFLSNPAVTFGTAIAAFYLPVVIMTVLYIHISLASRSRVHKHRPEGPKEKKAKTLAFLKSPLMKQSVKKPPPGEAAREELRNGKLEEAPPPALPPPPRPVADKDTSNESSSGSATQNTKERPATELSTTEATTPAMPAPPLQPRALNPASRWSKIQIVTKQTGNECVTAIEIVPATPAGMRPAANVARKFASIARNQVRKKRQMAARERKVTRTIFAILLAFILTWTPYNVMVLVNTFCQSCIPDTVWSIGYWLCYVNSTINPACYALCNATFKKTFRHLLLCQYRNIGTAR
Method in brief: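 System: HEK293 cells with M4 receptor and GIRK channels | Incubation: Cells overnight at 37 °C, BTC-AM loading 1 h, reads 2 min total | Technique: Kinetic BTC-AM fluorescence sampled at 1 Hz, 10 s pre-addition baseline | Measure: Post-addition slope, 15–24 s, of baseline-normalized fluorescence | Control set: Carbachol positive, DMSO negative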

[7] = blockers of RIG-like receptor reporter activation – cell-based, Sendai virus stimulus, luciferase, 10K MLSCN set, TLR/RLR signaling modifier project, primary screen (AID 602276;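 active = inhibition at or above 50% at 10 µM; inactive = inhibition below 50%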;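 note: firefly luciferase from ISG56 promoter only with Renilla not read in this screen; 0% = Sendai virus plus DMSO and 100% = medium plus DMSO without virus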); conditions: HEK293 RL24 IRF3 luciferase reporter, at 10 µM, stronger effect = higher value
[8] = TLR3 IRF3 reporter activation blockers – cell-based, poly I:C stimulus, luciferase, 10K MLSCN set, primary screen (AID 602277); conditions: HEK293-TLR3 RL24 IRF3 luciferase reporter, at 10 µM, stronger effect = higher value

| SMILES | cell count [1] | inhibition [1] | inhibition of aggregation [2] | nuclei count [2] [%] | inhibition [3] | nuclei count [3] [%] | fluorescence slope [4] | NADPH fluorescence slope [5] | fluorescence slope [6] | inhibition [7] | inhibition [8] |
| --- | --- | --- | --- | --- | --- | --- | --- | --- | --- | --- | --- |
| CC(=O)NCCn1c(SCC(=O)NCC2CCCO2)nc2ccccc2c1=O (centres undefined) | 515 | -8.5% (inactive) | 4.3% (inactive) | 110 | 21.7% (inactive) | 103 | -0.471 (inactive) | 5.6e-05 (inactive) | 0.00516 (inactive) | 3.29% (inactive) | 12.9% (inactive) |
| CCn1c(=O)cc(SCC(=O)NCCN2CCN(Cc3ccccc3)CC2)c2ccccc21 | 478 | 4.3% (inactive) | 21.3% (inactive) | 93.3 | 14.7% (inactive) | 108 | -0.559 (inactive) | 3.3e-05 (inactive) | 0.00537 (inactive) | 16.8% (inactive) | 47.8% (inactive) |
| Cc1cc(NC(=O)COc2cccc3cccnc23)no1 | 465 | 2% (inactive) | 11.9% (inactive) | 103 | -67.8% (inactive) | 106 | -0.385 (inactive) | -2.5e-05 (inactive) | 0.00637 (inactive) | -7.48% (inactive) | -15.6% (inactive) |
| CCOc1ccccc1NC(=O)N1C2CCCC1CC(NC(=O)C1CC1)C2 (centres undefined) | 417 | -3.2% (inactive) | 6.6% (inactive) | 110 | -75.6% (inactive) | 97.6 | -0.515 (inactive) | 4.4e-06 (inactive) | 0.00474 (inactive) | 17.1% (inactive) | 23.8% (inactive) |
| CS(=O)(=O)c1ccc2nc(NC(=O)CCC(=O)c3cccs3)sc2c1 | 517 | 2.6% (inactive) | -3.8% (inactive) | 105 | -87.7% (inactive) | 95.8 | -0.594 (inactive) | 1.3e-06 (inactive) | 0.00448 (inactive) | 14.5% (inactive) | 4.68% (inactive) |
| CC(=O)N1CCc2cc(S(=O)(=O)CCC(=O)N3CCN(c4ccccn4)CC3)ccc21 | 592 | -2.7% (inactive) | 2.8% (inactive) | 107 | -65.1% (inactive) | 94.5 | -0.456 (inactive) | 5.1e-05 (inactive) | 0.0102 (inactive) | -15.2% (inactive) | -27.2% (inactive) |
| CCOc1cc(C(=O)NCC2CCCO2)cc(OCC)c1OCC (centres undefined) | 430 | -9.3% (inactive) | -3.9% (inactive) | 106 | -133% (inactive) | 102 | -0.213 (inactive) | -3.4e-05 (inactive) | 0.00818 (inactive) | 15.1% (inactive) | 9.52% (inactive) |
| C/C(=C(\C#N)C(=O)NCCCN1CCOCC1)N(C)C | 475 | -11.2% (inactive) | 20.1% (inactive) | 75.2 | -96.7% (inactive) | 115 | -0.581 (inactive) | -1.9e-05 (inactive) | 0.0035 (inactive) | 1.58% (inactive) | -2.64% (inactive) |
| c1ccc(-c2cn3c4c(sc3n2)CCCC4)cc1 | 789 | -4.8% (inactive) | 40% (inactive) | 118 | -34.8% (inactive) | 116 | -0.493 (inactive) | -7.1e-06 (inactive) | 0.00593 (inactive) | 5.66% (inactive) | 71.3% (active) |
| Cc1cccc(-n2c(Cc3cc(=O)[nH]c(=O)[nH]3)nnc2SCC(=O)NCc2ccco2)c1 | 400 | -4% (inactive) | -21.7% (inactive) | 90 | -15.1% (inactive) | 101 | -0.529 (inactive) | -4.9e-05 (inactive) | 0.00455 (inactive) | 12.7% (inactive) | 7.93% (inactive) |
| Cc1cc(C)n2cc(CSCc3ccco3)nc2n1 | 566 | -13.6% (inactive) | 4.9% (inactive) | 89.3 | 18.2% (inactive) | 88.2 | -0.238 (inactive) | -2.7e-05 (inactive) | 0.00628 (inactive) | 11.1% (inactive) | 8.26% (inactive) |
| CC(C)CNC(=O)C1C2C=CC(C2)C1C(=O)O (centres undefined) | 456 | -2.9% (inactive) | -8.2% (inactive) | 98.4 | -33.7% (inactive) | 128 | -0.535 (inactive) | -4e-05 (inactive) | 0.00535 (inactive) | 13.4% (inactive) | 20.4% (inactive) |
| CCOC(=O)c1ccc(NC2OC(=O)c3ccccc32)cc1 (centres undefined) | 605 | -54.1% (inactive) | 6.4% (inactive) | 106 | -85.2% (inactive) | 118 | -0.216 (inactive) | -2.5e-05 (inactive) | 0.00703 (inactive) | 11.8% (inactive) | -21.4% (inactive) |
| NC(=O)c1sc2nc(N3CCCCC3)c3c(c2c1N)CCCC3 | 369 | 8.4% (inactive) | -12.2% (inactive) | 118 | 26.5% (inactive) | 111 | 1.5e-14 (active) | 0 (inactive) | 0.00601 (inactive) | 1.9% (inactive) | 10.7% (inactive) |
